Experimental data taken from paper PMC7594119 (ACS Omega, 2020).

Key:
[1] = biological target: T1, CDK6 (Homo sapiens, UniProt Q00534); test: Kinase inhibition; assay type: biochemical
How it was run: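 Purified recombinant CDK6 (pET28a+, E. coli Codon+ expression, Ni-NTA) at 1 μM was incubated with 50 μM fresh ATP and increasing test compound (0–10 μM) for 1 h at 25 °C. Malachite green stopped the reaction, with colour developed 15–20 min at room temperature.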

[2] = biological target: T1, CDK6; test: Fluorescence quenching binding studies with CDK6; conditions: for Kq (bimolecular quenching rate constant): Kq=Ksv/τ0; for ΔG: van't Hoff; for Kd: K (binding constant, modified Stern–Volmer)
[3] = biological target: T1, CDK6; test: Isothermal titration calorimetry with CDK6; conditions: ITC, 25 °C, one binding site model
How it was run: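 Recombinant CDK6 was expressed from pET28a+ in E. coli Codon+ cells (IPTG induction at 18 °C) and purified on Ni-NTA. Protein was dialysed against 25 mM Tris, 200 mM MgCl2, with ligand dissolved in the same buffer and 1% v/v DMSO added to protein. At 25 °C, 500 μM test compound in the syringe was titrated into 15 μM CDK6. Buffer-titration heats were subtracted before fitting n, ΔH and Ka.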

[4] = test system: MCF-7 cells; test: Cell viability MTT assay, MCF-7; assay type: cell-based; conditions: Homo sapiens, MCF7, 72 h, read-out: IC50, cell viability
How it was run: (§1)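 Cells were seeded at 5000–5500/well in 96-well plates and exposed to test compound (0–250 μM) for 72 h. MTT (from 5 mg/mL stock in PBS, pH 7.4) was added for 4–5 h. Formazan was dissolved in DMSO and OD read at 570 nm, then converted to % viability. Data are mean ±SD, n = 3.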

[5] = test system: A549 cells; test: Cell viability MTT assay, A549; assay type: cell-based; conditions: Homo sapiens, A549, 72 h, read-out: IC50, cell viability
How it was run: as §1

[6] = test system: MCF-7 cells; test: Annexin-V/PI staining apoptosis, MCF-7; assay type: cell-based; conditions: MCF-7, IC50 concentration, 48 h
How it was run: (§2)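 MCF-7 and A549 cells were treated with test compound or vehicle for 48 h, then harvested. They were stained with annexin-V/PI and analysed by flow cytometry to quantify apoptotic cells.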

[7] = test system: A549 cells; test: Annexin-V/PI staining apoptosis, A549; assay type: cell-based, human; conditions: A549, IC50 concentration, 48 h
How it was run: as §2

[8] = test system: CDK6 expression in MCF-7 cells; test: CDK6 protein expression; assay type: cell-based; conditions: MCF-7, IC50 dose
How it was run: (§3)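 MCF-7 and A549 cells were treated with test compound or vehicle for a stipulated time, then harvested by trypsinization. They were lysed in RIPA buffer and protein was quantified by BCA. CDK6 was detected by Western blot with anti-CDK6 antibody, and band intensity was normalized to β-actin loading control.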

[9] = test system: CDK6 expression in A549 cells; test: CDK6 protein expression; assay type: cell-based, human; conditions: A549, IC50 dose
How it was run: as §3

[10] = test system: MCF-7 cells; test: ROS determination; assay type: cell-based; conditions: MCF-7, IC50 dose, 5–6 h
How it was run: (§4)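 MCF-7 and A549 cells were treated with test compound or DMSO vehicle for 5–6 h. They were then loaded with 10 μM H2DCFDA for 30 min, trypsinized, and washed twice with PBS. Total ROS was measured by flow cytometry.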

[11] = test system: A549 cells; test: ROS determination; assay type: cell-based, human; conditions: A549, IC50 dose, 5–6 h
How it was run: as §4

[12] = test system: MCF-7 cells; test: Colony formation assay, MCF-7; assay type: cell-based; conditions: MCF-7, IC50 concentration, 8–10 days
How it was run: (§5)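 MCF-7 or A549 cells were plated at about 1000–1500 cells/well in 6-well plates. They were treated with test compound for 8–10 days at 37 °C, 5% CO2, with DMSO as vehicle control. Colonies were fixed with 100% methanol, stained with crystal violet, and counted by image analysis relative to vehicle.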

[13] = test system: A549 cells; test: Colony formation assay, A549; assay type: cell-based, human; conditions: A549, IC50 concentration, 8–10 days
How it was run: as §5

[14] = van't Hoff plot over 15, 25, 30 °C, same value printed at each temperature

T1 sequence (Q00534 whole entry): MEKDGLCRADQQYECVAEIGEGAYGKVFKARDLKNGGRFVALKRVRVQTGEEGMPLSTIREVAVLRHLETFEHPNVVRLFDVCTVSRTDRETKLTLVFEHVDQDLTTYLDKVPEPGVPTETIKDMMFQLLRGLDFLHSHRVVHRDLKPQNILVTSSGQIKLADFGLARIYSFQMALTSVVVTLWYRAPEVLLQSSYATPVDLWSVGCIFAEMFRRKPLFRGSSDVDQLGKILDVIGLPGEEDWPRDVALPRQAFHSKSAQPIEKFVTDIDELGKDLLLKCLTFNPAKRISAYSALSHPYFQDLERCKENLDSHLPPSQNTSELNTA

O=c1c(O)c(-c2ccc(O)c(O)c2)oc2cc(O)cc(O)c12 [quercetin]
IC50 [1]: 5.89 µM | Ksv (Stern–Volmer constant) ([2]; 15 °C): 16.3 10^4 M^–1 | n (number of binding sites) ([2]; 15 °C): 1.35 | Kq (bimolecular quenching rate constant) ([2]; 15 °C): 6.03 10^13 M^–1 s^–1 | ΔG ([2]; 15 °C): –9.400 kcal mol^–1 | Ksv (Stern–Volmer constant) ([2]; 25 °C): 13.6 10^4 M^–1 | TΔS ([2]; 25 °C): 2.46 kcal mol^–1 | n (number of binding sites) ([2]; 25 °C): 1.33 | Kq (bimolecular quenching rate constant) ([2]; 25 °C): 5.03 10^13 M^–1 s^–1 | ΔG ([2]; 25 °C): –9.482 kcal mol^–1 | Ksv (Stern–Volmer constant) ([2]; 30 °C): 12.2 10^4 M^–1 | TΔS ([2]; 30 °C): 2.50 kcal mol^–1 | n (number of binding sites) ([2]; 30 °C): 1.33 | Kq (bimolecular quenching rate constant) ([2]; 30 °C): 4.51 10^13 M^–1 s^–1 | ΔG ([2]; 30 °C): –9.524 kcal mol^–1 | Kd ([2]; 15 °C): 0.0769 µM | Kd ([2]; 25 °C): 0.104 µM | Kd ([2]; 30 °C): 0.143 µM | ΔH [2, 14]: –7.019 kcal mol^–1 | ΔS [2, 14]: 8.267 cal mol^–1 K^–1 | ΔH [3]: -112 ± 0.457 kcal/mol | ΔS [3]: −351 cal/mol/deg | IC50 [4]: 41.8 ± 2.21 µM | IC50 [5]: 52.4 ± 2.44 µM | cells in which apoptosis is induced [6]: ~21.10% | cells in which apoptosis is induced [7]: ~16.22% | effect on CDK6 expression [8]: decreases the CDK6 expression | effect on CDK6 expression [9]: decreases the CDK6 expression | effect on ROS production [10]: decreases the production of ROS | effect on ROS production [11]: decreases the production of ROS | effect on colonization (colony formation) [12]: significantly decreases the colonization | effect on colonization (colony formation) [13]: significantly decreases the colonization
